Laboratory results reported in ChEMBL document CHEMBL4339193, “Phenotypic Screening-Based Identification of 3,4-Disubstituted Piperidine Derivatives as Macrophage M2 Polarization Modulators: An Opportunity for Treating Multiple Sclerosis” (J Med Chem, 2019).
Active and inactive are the calls of the source. No cut-off for these calls is given here.

What was measured:
[1] = test system: Mus musculus; assay: (§1) Antiinflammatory activity in C57BL/6J mouse model of MOG (35 to 55 residues)/pertussis toxin/complete Freund's adjuvant-induced experimental allergic encephalomyelitis assessed as effect on dendritic cell population in spleen by measuring change in CD11c level at 200 mg/kg, ig administered daily starting from 7 days post-immunization measured after 13 to 19 days post-immunization by flow cytometry analysis; type: functional, organism-based
In short: (§2)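 MOG35-55/CFA EAE mice were dosed daily in saline from day 7 and sampled between days 13 and 19. Spleens and dLNs were mechanically dissociated to single cells. CNS cells came from collagenase IV digestion and a 70%/30% Percoll gradient. Cells were surface-stained with fluorochrome antibodies, including CD4, CD11b, CD11c and MHC-II, and analysed by flow cytometry.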

[2] = test system: Mus musculus; assay: (§3) Induction of M2 polarization in C57BL/6J mouse model of MOG (35 to 55 residues)/pertussis toxin/complete Freund's adjuvant-induced experimental allergic encephalomyelitis assessed as CD206 level in CNS at 200 mg/kg, ig administered daily starting from 7 days post-immunization measured after 13 to 19 days post-immunization by flow cytometry analysis (reference value: 7.8%); type: functional
In short: (§4)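 MOG35-55/CFA EAE mice were dosed daily in saline from day 7 and sampled between days 13 and 19. Cells came from spleen and dLN by mechanical dissociation and from CNS by collagenase IV/Percoll. They were stained for F4/80 with CD206 (M2) or CD86 (M1), and each was read by flow cytometry as a percentage of total F4/80+ macrophages.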

[3] = test system: Mus musculus; assay: as §3, with “spleen” for “CNS”, “23.4%)” for “7.8%)”; type: functional; in short: as §4
[4] = test system: BMDM; assay: Modulation of M2 polarization in C57BL/6J mouse BMDM cells assessed as up regulation of Arg1 expression at 300 nM measured after 4 to 24 hrs by Western blot analysis; type: functional, cell-based
In short: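 BMDMs lysed in pH 7.6 buffer with 1% Triton X-100, phosphatase inhibitor and 1 mM PMSF. Proteins separated by SDS-PAGE, blotted to PVDF and probed with anti-Arg-1, anti-Ym1 or anti-TNF-α, then ECL detection; GAPDH as loading control.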

[5] = test system: BMDM; assay: Inhibition of LPS-induced M1 polarization in C57BL/6J mouse BMDM cells assessed as down regulation of CD86 mRNA expression at 300 nM measured after 24 hrs by qRT-PCR analysis; type: functional, cell-based
In short: (§5)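 BMDMs pre-incubated 24 h with 50 ng/ml LPS to induce M1, then treated 24 h with 300 nM compound. Total RNA extracted with Trizol; Mcp1, Inos and Cd86 mRNA measured by qRT-PCR. Mean ± SEM.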

[6] = test system: BMDM; assay: Inhibition of LPS-induced M1 polarization in C57BL/6J mouse BMDM cells assessed as down regulation of Inos mRNA expression at 300 nM measured after 24 hrs by qRT-PCR analysis; type: functional, cell-based; in short: as §5
[7] = test system: RAW264.7; assay: Inhibition of M1 polarization in mouse RAW264.7 cells assessed as down regulation of TNFRSF10C mRNA expression at 300 nM measured after 24 hrs by qRT-PCR analysis; type: functional, cell-based
[8] = test system: RAW264.7; assay: Inhibition of M1 polarization in mouse RAW264.7 cells assessed as down regulation of IL6R mRNA expression at 300 nM measured after 24 hrs by qRT-PCR analysis; type: functional, cell-based
[9] = test system: RAW264.7; assay: Modulation of M2 polarization in mouse RAW264.7 cells assessed as up regulation of CD163 mRNA expression at 300 nM measured after 24 hrs by qRT-PCR analysis; type: functional, cell-based
[10] = test system: RAW264.7; assay: Modulation of M2 polarization in mouse RAW264.7 cells assessed as up regulation of CCR7 mRNA expression at 300 nM measured after 24 hrs by qRT-PCR analysis; type: functional, cell-based
[11] = Half life in Sprague-Dawley rat at 10 mg/kg, iv administered as single dose by LC/MS analysis; type: ADME, organism-based; details: in vivo
In short: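 Single dose in rats; venous blood (100 µL) drawn at 0, 0.5, 1, 2, 4, 8 and 12 h, plasma separated by centrifugation and held at -20 °C. Compound measured by LC/MS; Cmax, Tmax, t1/2 and AUC derived from the concentration–time data.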

[12] = test system: RAW264.7; assay: Inhibition of LPS-induced M1 polarization in mouse RAW264.7 cells assessed as down regulation of Mcp1 mRNA expression at 300 nM measured after 24 hrs by qRT-PCR analysis relative to control; type: functional, cell-based
In short: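 RAW264.7 cells pre-treated with LPS (50 ng/ml) for 24 h, then given 300 nM compound for 24 h. Mcp1 mRNA quantified by qRT-PCR relative to control. Mean ± SEM.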

[13] = test system: Mus musculus; assay: as §1, with “Treg” for “dendritic”, “CNS” for “spleen”, “CD4” for “CD11c”; type: functional, organism-based; in short: as §2
[14] = molecular target: RAC-alpha serine/threonine-protein kinase (Mus musculus) (UniProt P31750); assay: Stimulation of AKT phosphorylation at 473 residue in mouse RAW264.7 cells at 300 nM measured after 4 to 24 hrs by Western blot analysis; type: cell-based
RAC-alpha serine/threonine-protein kinase (Mus musculus), sequence (P31750 whole entry): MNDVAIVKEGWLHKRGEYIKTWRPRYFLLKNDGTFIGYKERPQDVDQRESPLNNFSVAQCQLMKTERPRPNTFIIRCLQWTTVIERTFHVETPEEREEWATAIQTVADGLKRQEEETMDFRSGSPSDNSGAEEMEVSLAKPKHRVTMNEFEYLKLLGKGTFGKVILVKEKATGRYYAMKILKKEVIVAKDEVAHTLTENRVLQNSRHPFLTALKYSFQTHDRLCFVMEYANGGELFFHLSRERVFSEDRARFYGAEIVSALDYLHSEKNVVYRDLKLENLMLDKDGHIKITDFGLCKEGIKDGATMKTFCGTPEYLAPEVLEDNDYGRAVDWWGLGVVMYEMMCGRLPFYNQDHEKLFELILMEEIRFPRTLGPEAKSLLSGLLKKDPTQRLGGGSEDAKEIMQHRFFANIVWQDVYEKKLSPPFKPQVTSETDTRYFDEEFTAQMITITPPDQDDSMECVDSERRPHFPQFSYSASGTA
In short: (§6)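 Cell lysates separated by SDS-PAGE, transferred to PVDF and probed for Akt, p-Akt(308), p-Akt(473), Stat3, p-Stat3(Y705), Stat6 and p-Stat6; ECL detection, GAPDH as loading control.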

[15] = molecular target: T1, Signal transducer and transcription activator 6 (Mus musculus) (UniProt P52633); assay: Stimulation of STAT6 phosphorylation at […] residue in mouse RAW264.7 cells at 300 nM measured after 4 to 24 hrs by Western blot analysis; type: cell-based; in short: as §6
T1 sequence (whole entry): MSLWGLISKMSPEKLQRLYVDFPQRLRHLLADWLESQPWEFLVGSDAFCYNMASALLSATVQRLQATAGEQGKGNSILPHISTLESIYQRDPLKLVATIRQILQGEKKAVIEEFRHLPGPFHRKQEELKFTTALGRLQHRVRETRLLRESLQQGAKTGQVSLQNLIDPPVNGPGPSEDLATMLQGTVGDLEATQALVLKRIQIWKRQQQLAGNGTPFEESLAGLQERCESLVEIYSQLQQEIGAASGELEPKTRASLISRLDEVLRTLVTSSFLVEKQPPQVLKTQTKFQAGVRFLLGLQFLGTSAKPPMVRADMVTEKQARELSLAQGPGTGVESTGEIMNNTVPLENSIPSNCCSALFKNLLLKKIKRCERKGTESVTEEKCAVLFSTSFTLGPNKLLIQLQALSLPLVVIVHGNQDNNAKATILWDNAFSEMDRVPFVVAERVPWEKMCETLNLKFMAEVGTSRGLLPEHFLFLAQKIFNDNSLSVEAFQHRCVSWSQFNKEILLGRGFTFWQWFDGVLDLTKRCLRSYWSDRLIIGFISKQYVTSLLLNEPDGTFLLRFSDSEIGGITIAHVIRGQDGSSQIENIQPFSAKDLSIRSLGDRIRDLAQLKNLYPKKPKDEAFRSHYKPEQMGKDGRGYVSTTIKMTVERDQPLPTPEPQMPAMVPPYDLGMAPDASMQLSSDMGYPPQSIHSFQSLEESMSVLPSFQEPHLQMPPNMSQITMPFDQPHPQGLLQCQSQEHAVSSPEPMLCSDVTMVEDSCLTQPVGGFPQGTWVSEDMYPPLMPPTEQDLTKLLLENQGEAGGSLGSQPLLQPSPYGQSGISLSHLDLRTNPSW

Structure (SMILES): Cl.Cn1ncc(Cl)c1-c1ccc(C(=O)N[C@@H]2CNCC[C@H]2c2cccc(F)c2)cc1
- Activity [1]: inactive
- Activity [2]: 12.7%
- Activity [3]: 37.2%
- Activity [4]: Active
- inhibition [5]: Active
- inhibition [6]: Active
- inhibition [7]: Active
- inhibition [8]: Active
- Activity [9]: Active
- Activity [10]: Active
- half-life [11]: 6.3 h
- inhibition [12]: Active
- Activity [13]: inactive
- Activity [14]: Active
- Activity [15]: inactive
